We go through 18 molecules from ChEMBL document CHEMBL4359831, “Chemoproteomics of an Indole-Based Quinone Epoxide Identifies Druggable Vulnerabilities in Vancomycin-Resistant Staphylococcus aureus” (J Med Chem, 2019).

Values after ≈ are worked out from the molar mass of the structure shown. Active and inactive are the calls of the source.

The subject of data set [1] is Staphylococcus aureus. Nature of the data set: Antibacterial activity against Staphylococcus aureus ATCC 29213 after 16 to 18 hrs by CLSI M07-A10 protocol based dilution method. Format: functional. Summed up: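 MIC against ATCC 29213 determined by a previously described protocol; values in μg/mL.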
A short description of data set [2]: L-cysteine reactivity in pH 7.4 phosphate buffer assessed as compound remaining at 100 uM incubated for 1 hr by HPLC analysis.
The test system of data set [3] is Staphylococcus aureus. The data set is described as follows: Cysteine reactivity in iodoacetamide treated Staphylococcus aureus ATCC 29213 cell lysates at 10 uM incubated for 1 hr by Rhodamine azide fluorescence dependent gel-based competitive ABPP assay. The data set is classed as subcellular. The following applies: Cell lysate. Summed up: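 Fractionated S. aureus soluble and membrane lysates were pretreated with excess iodoacetamide (10 mM), then chased with probe (10 μM). Read-out was rhodamine-azide click and SDS-PAGE in-gel fluorescence.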

In data set [4] the test system is Escherichia coli. Nature of the data set: Binding affinity to membrane protein in Escherichia coli ATCC 25922 cells after 1 hr by Rhodamine azide fluorescence dependent gel-based ABPP assay. Format: functional, organism-based.
For data set [5], the system named is Staphylococcus aureus. The data set is described as follows: Binding affinity to Staphylococcus aureus ATCC 29213 C-terminal His6-tagged MarR_12840 C61A mutant expressed in Escherichia coli BL21(DE3) cells up to 100 uM incubated for 1 hr by Rhodamine azide fluorescence dependent gel-based ABPP assay. Summed up:
(§1)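 Recombinant His-tagged protein purified from E. coli by Ni-NTA affinity chromatography; wild-type and Cys-to-Ala variant treated with increasing alkyne quinone-epoxide probe (0–100 μM) for 1 h. Then Cu-catalysed click reaction with rhodamine-azide, SDS-PAGE resolution, and in-gel fluorescence visualisation of probe labelling.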

Data set [6] has as its system Escherichia coli. The data set is described as follows: Binding affinity to membrane protein in Escherichia coli ATCC 25922 cell lysates after 1 hr by Rhodamine azide fluorescence dependent gel-based ABPP assay. The note with it: Lysate. Format: functional.
Data set [7] deals with Escherichia coli. The data set is described as follows: Binding affinity to soluble protein in Escherichia coli ATCC 25922 cell lysates after 1 hr by Rhodamine azide fluorescence dependent gel-based ABPP assay. The data set is classed as functional. The note with it: Lysate.
In data set [8] the test system is Staphylococcus aureus. Nature of the data set: Binding affinity to membrane protein in Staphylococcus aureus ATCC 29213 cell lysates after 1 hr by Rhodamine azide fluorescence dependent gel-based ABPP assay. The data set is classed as functional. The note with it: Lysate. In short, it runs like this:
(§2)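 S. aureus soluble or fractionated membrane lysates were incubated 1 h with alkyne probe (0.01–100 μM), then Cu-catalysed click with rhodamine-azide. Proteomes were resolved by SDS-PAGE and visualised by in-gel fluorescence (gel-based ABPP).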

For data set [9], the system named is Staphylococcus aureus. The data set is described as follows: Binding affinity to Staphylococcus aureus ATCC 29213 C-terminal His6-tagged MarR_12840 (Cys61 residue) expressed in Escherichia coli BL21(DE3) cells up to 100 uM incubated for 1 hr by Rhodamine azide fluorescence dependent gel-based ABPP assay. In short, it runs like this: (§3)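 Recombinant His-tagged MarR proteins were purified from E. coli by Ni-NTA, as wild type and as Cys→Ala variants (C61A MarR_12840; C12A MarR_05815). Proteins were labelled with probe at 0–100 μM for 1 h, then click with rhodamine-azide and SDS-PAGE fluorescence read-out.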

Data set [10] concerns Staphylococcus aureus. Nature of the data set: Binding affinity to Staphylococcus aureus ATCC 29213 C-terminal His6-tagged MarR_05815 (Cys12 residue) expressed in Escherichia coli BL21(DE3) cells up to 100 uM incubated for 1 hr by Rhodamine azide fluorescence dependent gel-based ABPP assay. Summed up: as §3
The subject of data set [11] is Escherichia coli. Nature of the data set: Binding affinity to soluble protein in Escherichia coli ATCC 25922 cells after 1 hr by Rhodamine azide fluorescence dependent gel-based ABPP assay. The data set is classed as functional, organism-based.
A short description of data set [12]: L-cysteine reactivity in pH 7.4 phosphate buffer at 100 uM preincubated for 1 hr followed by mono-bromobimane addition and measured after 30 mins by fluorescence based competition assay.
The subject of data set [13] is Staphylococcus aureus. The data set is described as follows: Binding affinity to soluble protein in Staphylococcus aureus ATCC 29213 cells after 1 hr by Rhodamine azide fluorescence dependent gel-based ABPP assay. Format: functional, organism-based. In short, it runs like this:
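Live S. aureus cultures were treated with probe (10 μM, 1 h), then lysed and fractionated into soluble and membrane proteomes. Labelling was assessed by rhodamine-azide click and SDS-PAGE fluorescence.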

The test system of data set [14] is Staphylococcus aureus. Nature of the data set: Binding affinity to Staphylococcus aureus ATCC 29213 C-terminal His6-tagged MarR_05815 C12A mutant expressed in Escherichia coli BL21(DE3) cells up to 100 uM incubated for 1 hr by Rhodamine azide fluorescence dependent gel-based ABPP assay. In short, it runs like this:
as §1

The test system of data set [15] is Staphylococcus aureus. The data set is described as follows: Binding affinity to soluble protein in Staphylococcus aureus ATCC 29213 cell lysates after 1 hr by Rhodamine azide fluorescence dependent gel-based ABPP assay. Format: functional. The following applies: Lysate. Summed up:
as §2

Data set [16] concerns Staphylococcus aureus. Nature of the data set: Antibacterial activity against vancomycin-resistant Staphylococcus aureus HIP11714 after 16 to 18 hrs by CLSI M07-A10 protocol based dilution method. The data set is classed as functional.
Data set [17] concerns Staphylococcus aureus. Nature of the data set: Antibacterial activity against vancomycin-resistant Staphylococcus aureus SA-71080 after 16 to 18 hrs by CLSI M07-A10 protocol based dilution method. Format: functional.
Data set [18] concerns Staphylococcus aureus. Nature of the data set: Antibacterial activity against vancomycin-resistant Staphylococcus aureus HIP14300 after 16 to 18 hrs by CLSI M07-A10 protocol based dilution method. The data set is classed as functional.
Data set [19] concerns Staphylococcus aureus. The data set is described as follows: Antibacterial activity against vancomycin-resistant Staphylococcus aureus SA-HIP-11983 after 16 to 18 hrs by CLSI M07-A10 protocol based dilution method. Format: functional.
Data set [20] has as its system Staphylococcus aureus. Nature of the data set: Antibacterial activity against vancomycin-resistant Staphylococcus aureus SA-HIP-14300 after 16 to 18 hrs by CLSI M07-A10 protocol based dilution method. The data set is classed as functional.
Data set [21] has as its system Staphylococcus aureus. Nature of the data set: Antibacterial activity against vancomycin-resistant Staphylococcus aureus 1002434 after 16 to 18 hrs by CLSI M07-A10 protocol based dilution method. The data set is classed as functional.
In data set [22] the test system is Staphylococcus aureus. Nature of the data set: Antibacterial activity against vancomycin-resistant Staphylococcus aureus AIS100050 after 16 to 18 hrs by CLSI M07-A10 protocol based dilution method. The data set is classed as functional.
Data set [23] relates to Staphylococcus aureus. The data set is described as follows: Antibacterial activity against vancomycin-resistant Staphylococcus aureus SA-HIP-15178 after 16 to 18 hrs by CLSI M07-A10 protocol based dilution method. Format: functional.
A short description of data set [24]: L-cysteine reactivity in pH 7.4 phosphate buffer assessed as pseudo first order rate constant at 100 uM measured at 10 mins time interval up to 60 mins by HPLC analysis.
A short description of data set [25]: Selectivity index, ratio of CC50 for African green monkey Vero cells to MIC90 for Staphylococcus aureus ATCC 29213. Format: toxicity. The following applies: read-out: Selectivity Index.
For data set [26], the system named is Staphylococcus aureus. Nature of the data set: Bactericidal activity against Staphylococcus aureus ATCC 29213 at 1 to 10 times MIC preincubated up to 24 hrs under shaking condition followed by bacterial plating on Tryptic Soy agar and measured after 18 to 20 hrs by time kill assay. The data set is classed as functional, organism-based.
Data set [27] relates to Staphylococcus aureus. Nature of the data set: Bactericidal activity against vancomycin-resistant Staphylococcus aureus HIP11714 at 10 times MIC measured up to 24 hrs by time kill assay. The data set is classed as functional, organism-based.

`Cn1c2ccccc2c2ccc3c(c21)C(=O)C1OC1C3=O` (centres undefined) yielded an MIC in data set [1] of 4 µg/mL (≈ 14.4 µM). For the same molecule, in [2], the Activity turned out to be 27%.
`CCn1c2ccccc2c2ccc3c(c21)C(=O)C1OC1C3=O` (centres undefined): the minimal inhibitory concentration (MIC) in data set [1] turned out to be 2 µg/mL (≈ 6.87 µM). Besides, the Activity in data set [2] came out at 33%.
With `O=C1c2ccc3c4ccccc4n(-c4ccccc4)c3c2C(=O)C2OC12` (centres undefined), the MIC in [1] was 2 µg/mL (≈ 5.89 µM). Also, in data set [2], the Activity worked out at 57%.
`Cc1cc2c([nH]c3ccccc32)c2c1C(=O)C1OC1C2=O` (centres undefined): the MIC in [1] was greater than 16 µg/mL. In addition, in data set [2], the Activity is 86%.
With `C#CCCCn1c2ccccc2c2ccc3c(c21)C(=O)C1OC1C3=O` (centres undefined), the outcome in data set [3], in data set [4], in data set [5], in [11] and in [14] was inactive. For the same molecule, the outcome in [6], in data set [7], in data set [8], in data set [12] and in [13] was Active. The minimum inhibitory concentration (MIC) in [1] was found to be 1 µg/mL (≈ 3.04 µM). Further, the Activity result in [9], in data set [10] and in data set [15] was “Dose-dependent effect” in each case.
For the molecule `Cc1cc2c3ccccc3n(C(C)C)c2c2c1C(=O)C1OC1C2=O` (centres undefined), 4 µg/mL (≈ 12.5 µM) was the least that counted as inhibitory in data set [1] (MIC). In data set [2], the Activity is 84%.
The matching figures for `O=C1c2ccc3c([nH]c4ccccc43)c2C(=O)C2OC12` (centres undefined): 4 µg/mL (≈ 15.2 µM) and 33%.
`CCn1c2ccccc2c2cc(C)c3c(c21)C(=O)C1OC1C3=O` (centres undefined): the MIC in data set [1] was 2 µg/mL (≈ 6.55 µM). For the same molecule, the Activity in [2] was 93%.
`COc1ccc(C23OC2C(=O)c2ccc4c5ccccc5n(C(C)C)c4c2C3=O)cc1` (centres undefined) registered an MIC in [1] of 0.5 µg/mL (≈ 1.22 µM).
With `CN[C@H](CC(C)C)C(=O)N[C@H]1C(=O)N[C@@H](CC(N)=O)C(=O)N[C@H]2C(=O)N[C@H]3C(=O)N[C@H](C(=O)N[C@H](C(=O)O)c4cc(O)cc(O)c4-c4cc3ccc4O)[C@H](O)c3ccc(c(Cl)c3)Oc3cc2cc(c3O[C@@H]2O[C@H](CO)[C@@H](O)[C@H](O)[C@H]2O[C@H]2C[C@](C)(N)[C@H](O)[C@H](C)O2)Oc2ccc(cc2Cl)[C@H]1O` [VANCOMYCIN], the MIC in data set [16] was greater than 64 µg/mL; in data set [17] it was 32 to 64 µg/mL (≈ 22.1 to 44.2 µM); in data set [18], greater than 64 µg/mL; in [19], 32 to 64 µg/mL (≈ 22.1 to 44.2 µM); in data set [20], greater than 64 µg/mL; in [21], greater than 64 µg/mL. The MIC in [22] and in data set [23] was 32 to 64 µg/mL (≈ 22.1 to 44.2 µM) in each case.
`CC(C)n1c2ccccc2c2ccc3c(c21)C(=O)C1OC1(c1ccccc1)C3=O` (centres undefined) yielded a minimal inhibitory concentration (MIC) in [1] greater than 64 µg/mL. For the same molecule, the K in [24] was found to be 0.78 ×10⁻² /min. Further, in [12], the outcome was Active.
As for `CC(C)n1c2ccccc2c2ccc3c(c21)C(=O)C1(c2ccccc2)OC1C3=O` (centres undefined), the selectivity ratio in data set [25] was greater than 200. Besides, the minimum inhibitory concentration (MIC) in data set [1] worked out at 0.0625 µg/mL (≈ 0.164 µM). Moreover, in data set [26], the result was Active.
On to `CC(C)n1c2ccccc2c2ccc3c(c21)C(=O)C1OC1(c1ccc(Br)cc1)C3=O` (centres undefined), for which the MIC in [1] is greater than 64 µg/mL.
Molecule `C#CCCCn1c2ccccc2c2ccc3c(c21)C(=O)C1OC1(c1ccccc1)C3=O` (centres undefined) came in with a minimum inhibitory concentration (MIC) in [1] greater than 64 µg/mL. In addition, the result in data set [8], in data set [12] and in data set [13] was Active. The result in data set [15] was inactive.
As for `CC(C)n1c2ccccc2c2ccc3c(c21)C(=O)C1(c2ccc(Br)cc2)OC1C3=O` (centres undefined), it took 1 µg/mL (≈ 2.17 µM) to inhibit growth in [1] (MIC).
As to `CCCCCCCCCC(=O)N[C@@H](Cc1c[nH]c2ccccc12)C(=O)N[C@@H](CC(N)=O)C(=O)N[C@@H](CC(=O)O)C(=O)N[C@@H]1C(=O)NCC(=O)N[C@@H](CCCN)C(=O)N[C@H](CC(=O)O)C(=O)N[C@H](C)C(=O)N[C@@H](CC(=O)O)C(=O)NCC(=O)N[C@H](CO)C(=O)N[C@@H]([C@@H](C)CC(=O)O)C(=O)N[C@@H](CC(=O)c2ccccc2N)C(=O)O[C@@H]1C`, the outcome in data set [27] was Active.
In data set [1], `CCc1cc2c3ccccc3n(C(C)C)c2c2c1C(=O)C1OC1C2=O` (centres undefined) yielded a minimum inhibitory concentration (MIC) of 64 µg/mL (≈ 192 µM). The Activity in data set [2] turned out to be 88%.
`COc1ccc(C23OC2C(=O)c2c(ccc4c5ccccc5n(C(C)C)c24)C3=O)cc1` (centres undefined) showed an MIC in data set [1] greater than 64 µg/mL.

As usually defined, the MIC is the smallest concentration in the dilution series that meets the test's criterion for growth inhibition.
